According to ChEMBL document CHEMBL1125298, “Hypocholesterolemic activity of synthetic and natural tocotrienols” (J Med Chem, 1992):
Converted amounts (≈) assume the structure as drawn. “And” between values parts separate entries of the source, which are not always exact repeats. Identical values can stand only once.

Columns and labels:
HepG2 [1] = test: Compound evaluated for percent inhibition of cholesterol synthesis from HMG-CoA Reductase in HepG2 cell; format: functional, Homo sapiens
HepG2 [2] = test: Compound evaluated for percent inhibition of cholesterol synthesis from [14C]acetate in HepG2 cell; format: functional, Homo sapiens; set-up: concentration or dose not given beside the values
HepG2 [3] = test: Compound is evaluated for the inhibition of cholesterol synthesis in HepG2 cells for an incubation time of 2 (h); format: functional, cell-based; details: Homo sapiens
In short: (§1)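 HepG2 cells were grown in RPMI-1640 with 10% FBS. At about 70% confluence they were switched to 7% lipid-depleted serum for 16 h. Compound in DMSO (0.5% v/v final) was added for the stated time. A [2-14C]acetate pulse over the final 60 min measured incorporation into digitonin-precipitable sterols. IC50 came from linear regression of at least four concentrations, each in duplicate.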

HepG2 [4] = test: Compound is evaluated for the inhibition of cholesterol synthesis in HepG2 cells for an incubation time of 4 (h); format: functional, cell-based; details: Homo sapiens; in short: as §1
HepG2 [5] = test: Compound is evaluated for relative potency versus gamma-tocotrienol at 2 (h) time point in HepG2 cells; format: functional, Homo sapiens
HepG2 [6] = test: Compound is evaluated for relative potency versus gamma-tocotrienol at 4 (h) time point in HepG2 cells; format: functional, Homo sapiens
HepG2 [7] = test: Compound is evaluated for relative potency versus gamma-tocotrienol at 6 (h) time point in HepG2 cells; format: functional, Homo sapiens
Rattus norvegicus [8] = species on record: Rattus norvegicus; test: Compound is evaluated for the inhibition of cholesterol biosynthesis in rat hepatocytes at a concentration of 210 (micro g/mL); format: functional, Hepatocyte
Rattus norvegicus [9] = species on record: Rattus norvegicus; test: Compound is evaluated for the inhibition of cholesterol biosynthesis in rat hepatocytes at a concentration of 41 (micro g/mL); format: functional, Hepatocyte
HepG2 [10] = test: Compound is evaluated for the inhibition of cholesterol synthesis in HepG2 cells for an incubation time of 6 (h); format: functional, cell-based; details: Homo sapiens; in short: as §1
Gallus gallus [11] = species on record: Gallus gallus; test: Compound is evaluated for the effect on lipid metabolism in 6-week-old male chickens at a concentration of 20 ppm in the diet and measured for HDL cholesterol; format: functional
Gallus gallus [12] = species on record: Gallus gallus; test: picomoles of mevalonic acid synthesized per minute per mg of microsomal protein; format: functional, organism-based
Gallus gallus [13] = species on record: Gallus gallus; test: Compound is evaluated for the effect on lipid metabolism in 6-week-old male chickens at a concentration of 20 ppm in the diet and measured for LDL cholesterol; format: functional
In short: (§2)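 Male chicks were raised 2 weeks on a corn-soybean control diet, then fed 4 weeks on control diet or the same diet with compound added. All birds were fasted 36 h and refed 48 h before sacrifice. Serum cholesterol is given as mg/100 mL.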

Gallus gallus [14] = species on record: Gallus gallus; test: Compound is evaluated for the effect on lipid metabolism in 6-week-old male chickens at a concentration of 20 ppm in the diet and measured for total cholesterol; format: functional
HepG2 [15] = test: Compound evaluated for Percent inhibition of cholesterol synthesis from HMG-CoA Reductase in HepG2 cell; format: functional, Homo sapiens
HepG2 [16] = test: Compound evaluated for Percent inhibition of cholesterol synthesis from [14C]acetate in HepG2 cell; format: functional, Homo sapiens
Rattus norvegicus [17] = species on record: Rattus norvegicus; test: Compound is evaluated for the inhibition of cholesterol biosynthesis in isolated rat hepatocytes at the concentration 250 (ug/mL); format: functional, Hepatocyte
Rattus norvegicus [18] = species on record: Rattus norvegicus; test: Compound is evaluated for the inhibition of cholesterol biosynthesis in isolated rat hepatocytes at the concentration 500 (ug/mL); format: functional, Hepatocyte
Rattus norvegicus [19] = species on record: Rattus norvegicus; test: Inhibitory concentration required to inhibit cholesterol synthesis in isolated rat Hepatocytes; format: functional, Hepatocyte
Rattus norvegicus [20] = species on record: Rattus norvegicus; test: Compound is evaluated for the inhibition of cholesterol biosynthesis in isolated rat hepatocytes at the concentration 125 (ug/mL); format: functional, Hepatocyte
Rattus norvegicus [21] = species on record: Rattus norvegicus; test: Percent inhibition at 250 ug/mL of binary mixtures of compound and delta-tocotrienol on cholesterol synthesis in rat hepatocytes; format: functional, Hepatocyte
Rattus norvegicus [22] = species on record: Rattus norvegicus; test: Percent inhibition at 250 ug/mL of binary mixtures of compound and gamma-tocotrienol on cholesterol synthesis in rat hepatocytes; format: functional, Hepatocyte
Rattus norvegicus [23] = species on record: Rattus norvegicus; test: Compound is evaluated for the inhibition of cholesterol biosynthesis in isolated rat hepatocytes at the concentration 500 ug/mL; format: functional, Hepatocyte
Gallus gallus [24] = species on record: Gallus gallus; test: Compound is evaluated for the effect on lipid metabolism in 6-week-old male chickens at a concentration of 20 ppm in the diet and measured for HDL cholesterol (dose 15 p.p.m.); format: functional
Gallus gallus [25] = species on record: Gallus gallus; test: Compound is evaluated for the effect on lipid metabolism in 6-week-old male chickens at a concentration of 20 ppm in the diet and measured for HDL cholesterol (dose 30 p.p.m.); format: functional
Gallus gallus [26] = species on record: Gallus gallus; test: Compound is evaluated for the effect on lipid metabolism in 6-week-old male chickens at a concentration of 20 ppm in the diet and measured for HDL cholesterol dose 45 p.p.m.); format: functional
Gallus gallus [27] = species on record: Gallus gallus; test: picomoles of mevalonic acid synthesized per minute per mg of microsomal protein (dose 15 p.p.m.); format: functional, organism-based
Gallus gallus [28] = species on record: Gallus gallus; test: picomoles of mevalonic acid synthesized per minute per mg of microsomal protein(dose 30 p.p.m.); format: functional, organism-based
Gallus gallus [29] = species on record: Gallus gallus; test: picomoles of mevalonic acid synthesized per minute per mg of microsomal […] 45 p.p.m.); format: functional, organism-based
Gallus gallus [30] = species on record: Gallus gallus; test: Compound is evaluated for the effect on lipid metabolism in 6-week-old male chickens at a concentration of 20 ppm in the diet and measured for LDL cholesterol (dose 15 p.p.m.); format: functional; in short: as §2
Gallus gallus [31] = species on record: Gallus gallus; test: Compound is evaluated for the effect on lipid metabolism in 6-week-old male chickens at a concentration of 20 ppm in the diet and measured for LDL cholesterol (dose 30 p.p.m.); format: functional; in short: as §2
Gallus gallus [32] = species on record: Gallus gallus; test: Compound is evaluated for the effect on lipid metabolism in 6-week-old male chickens at a concentration of 20 ppm in the diet and measured for LDL cholesterol dose 45 p.p.m.); format: functional; in short: as §2
Gallus gallus [33] = species on record: Gallus gallus; test: Compound is evaluated for the effect on lipid metabolism in 6-week-old male chickens at a concentration of 20 ppm in the diet and measured for total cholesterol (dose 15 p.p.m.); format: functional
Gallus gallus [34] = species on record: Gallus gallus; test: Compound is evaluated for the effect on lipid metabolism in 6-week-old male chickens at a concentration of 20 ppm in the diet and measured for total cholesterol (dose 30 p.p.m.); format: functional
Gallus gallus [35] = species on record: Gallus gallus; test: Compound is evaluated for the effect on lipid metabolism in 6-week-old male chickens at a concentration of 20 ppm in the diet and measured for total cholesterol (dose 45 p.p.m.); format: functional
Gallus gallus [36] = species on record: Gallus gallus; test: Compound is evaluated for the effect on lipid metabolism in 6-week-old male chickens at a concentration of 20 ppm in the diet and measured for HDL cholesterol (dose 45 p.p.m.); format: functional
Gallus gallus [37] = species on record: Gallus gallus; test: picomoles of mevalonic acid synthesized per minute per mg of microsomal protein(dose 45 p.p.m.); format: functional, organism-based
Gallus gallus [38] = species on record: Gallus gallus; test: Compound is evaluated for the effect on lipid metabolism in 6-week-old male chickens at a concentration of 20 ppm in the diet and measured for LDL cholesterol (dose 45 p.p.m.); format: functional; in short: as §2
Rattus norvegicus [39] = species on record: Rattus norvegicus; test: Percent inhibition at 250 ug/mL of binary mixtures of compound and alpha-tocotrienol on cholesterol synthesis in rat hepatocytes; format: functional, Hepatocyte
[40] = Rattus norvegicus, Hepatocyte, read-out: IC50

Work on `CC(C)=CCC/C(C)=C/CC/C(C)=C/CCC1(C)CCc2c(C)c(O)c(C)c(C)c2O1` (racemic) yielded an Inhibition (HepG2 [1]) of 19%, an Inhibition (HepG2 [2]) of 21% and an IC50 (HepG2 [3]) of 380 µM. It also gave an IC50 (HepG2 [4]) of 94 µM, a Relative potency (HepG2 [5]) of 0.016 and a Relative potency (HepG2 [6]) of 0.03. For the same compound, the Relative potency (HepG2 [7]) was 0.027, the Inhibition (Rattus norvegicus [8]) was 17% and the Inhibition (Rattus norvegicus [9]) was 4%. For the same compound, the IC50 (HepG2 [10]) was 110 µM.

For `CC(C)=CCC/C(C)=C/CC/C(C)=C/CC[C@]1(C)CCc2cc(O)cc(C)c2O1` [DELTA-TOCOTRIENOL], the HDL cholesterol (Gallus gallus [11]) was 99 mg 100ml-1, the HMGR activity (Gallus gallus [12]) was 550 and the LDL cholesterol (Gallus gallus [13]) was 41 mg 100ml-1. The Total cholesterol (Gallus gallus [14]) was 141 mg 100ml-1, the Inhibition (HepG2 [15]) was 65% and the Inhibition (HepG2 [16]) was 77%. For the same compound, the Inhibition (Rattus norvegicus [17]) was 49% and 33%, the Inhibition (Rattus norvegicus [18]) was 62% and 63% and the IC50 (Rattus norvegicus [19]; [40]) was 260 µg/mL (≈ 656 µM). It also gave an IC50 (Rattus norvegicus [19]; hepatocyte) of 340 µg/mL (≈ 857 µM) and an Inhibition (Rattus norvegicus [20]) of 26%.

For `CC(C)=CCC/C=C/CCC1(C)CCc2cc(O)c(C)c(C)c2O1` (configuration not stated), the Inhibition (HepG2 [2]) was 38%.

`CC(C)=CCC/C(C)=C/CC/C(C)=C/CC[C@]1(C)CCc2c(C)c(O)c(C)c(C)c2O1` [ALPHA-TOCOTRIENOL] showed an HDL cholesterol (Gallus gallus [11]) of 102 mg 100ml-1, an HMGR activity (Gallus gallus [12]) of 670 and an LDL cholesterol (Gallus gallus [13]) of 55 mg 100ml-1. For the same compound, the Total cholesterol (Gallus gallus [14]) was 155 mg 100ml-1, the Inhibition (HepG2 [15]) was 15% and the Inhibition (HepG2 [16]) was 32%. For the same compound, the Inhibition (Rattus norvegicus [21]) was 53%, the Inhibition (Rattus norvegicus [22]) was 49% and the Inhibition (Rattus norvegicus [17]) was 8% and 20%. For the same compound, the Inhibition (Rattus norvegicus [23]) was 12% and 33%, the IC50 (Rattus norvegicus [19]; [40]) was > 1000 µg/mL and the IC50 (Rattus norvegicus [19]; hepatocyte) was 1300 µg/mL (≈ 3060 µM). For the same compound, the Inhibition (Rattus norvegicus [20]) was 8%.

In the case of `CC(C)=CCC/C(C)=C/CC/C(C)=C/CCC1(C)CCc2cc(O)c(C)c(C)c2O1` (racemic), the HDL cholesterol (Gallus gallus [24]) is reported as 97 mg 100ml-1, the HDL cholesterol (Gallus gallus [25]) is reported as 97 mg 100ml-1 and the HDL cholesterol (Gallus gallus [26]) is reported as 96 mg 100ml-1. The HMGR activity (Gallus gallus [27]) was 603, the HMGR activity (Gallus gallus [28]) was 561 and the HMGR activity (Gallus gallus [29]) was 551. For the same compound, the LDL cholesterol (Gallus gallus [30]) was 44 mg 100ml-1, the LDL cholesterol (Gallus gallus [31]) was 39 mg 100ml-1 and the LDL cholesterol (Gallus gallus [32]) was 32 mg 100ml-1. For the same compound, the Total cholesterol (Gallus gallus [33]) was 143 mg 100ml-1, the Total cholesterol (Gallus gallus [34]) was 138 mg 100ml-1 and the Total cholesterol (Gallus gallus [35]) was 132 mg 100ml-1. The Inhibition (HepG2 [15]) was 62%, the Inhibition (HepG2 [16]) was 71% and the IC50 (HepG2 [3]) was 5.9 µM. For the same compound, the IC50 (HepG2 [4]) was 2.8 µM and the IC50 (HepG2 [10]) was 3 µM.

Work on `CC(C)=CCC/C(C)=C/CC/C(C)=C/CC[C@]1(C)CCc2cc(O)c(C)c(C)c2O1` [GAMMA-TOCOTRIENOL] yielded an HDL cholesterol (Gallus gallus [11]) of 102 mg 100ml-1, an HDL cholesterol (Gallus gallus [24]) of 97 mg 100ml-1 and an HDL cholesterol (Gallus gallus [25]) of 95 mg 100ml-1. The HDL cholesterol (Gallus gallus [36]) was 94 mg 100ml-1, the HMGR activity (Gallus gallus [12]) was 494 and the HMGR activity (Gallus gallus [27]) was 606. It also gave an HMGR activity (Gallus gallus [28]) of 561, an HMGR activity (Gallus gallus [37]) of 546 and an LDL cholesterol (Gallus gallus [13]) of 41 mg 100ml-1. It also gave an LDL cholesterol (Gallus gallus [30]) of 42 mg 100ml-1, an LDL cholesterol (Gallus gallus [31]) of 35 mg 100ml-1 and an LDL cholesterol (Gallus gallus [38]) of 29 mg 100ml-1. It also gave a Total cholesterol (Gallus gallus [33]) of 141 mg 100ml-1, a Total cholesterol (Gallus gallus [14]) of 151 mg 100ml-1 and a Total cholesterol (Gallus gallus [34]) of 132 mg 100ml-1. It also gave a Total cholesterol (Gallus gallus [35]) of 125 mg 100ml-1, an Inhibition (HepG2 [15]) of 64% and an Inhibition (HepG2 [16]) of 78%. For the same compound, the Inhibition (Rattus norvegicus [39]) was 64%, the Inhibition (Rattus norvegicus [17]) was 48% and 34% and the Inhibition (Rattus norvegicus [23]) was 61%. The inhibition at 500 µg/mL (Rattus norvegicus [23]; Rattus norvegicus, Hepatocyte) was 60%, the IC50 (Rattus norvegicus [19]; [40]) was 270 µg/mL (≈ 658 µM) and the IC50 (Rattus norvegicus [19]; hepatocyte) was 360 µg/mL (≈ 877 µM). It also gave an Inhibition (Rattus norvegicus [20]) of 28%.
